{"source": "ChEMBL document CHEMBL4229344", "about": "(Eur J Med Chem, 2018)", "key": {"[1]": {"molecular_target": "RAC-gamma serine/threonine-protein kinase (Homo sapiens) (UniProt Q9Y243)", "test": "Binding affinity to wild-type human partial length AKT3 expressed in bacterial expression system assessed as residual binding level at 1 uM by Kinomescan method relative to control", "method_in_brief": "(§1)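 Kinome-wide competition binding screen against a panel of 468 purified kinases/mutants, with the test compound at a single concentration of 1 μM. Read-out is the relative binding activity of each kinase in the presence of compound.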"}, "[2]": {"molecular_target": "Cyclin-dependent kinase-like 2 (Homo sapiens) (UniProt Q92772)", "test": "Binding affinity to wild-type human partial length CDKL2 (M1 to D327 residues) expressed in bacterial expression system assessed as residual binding level at 1 uM by Kinomescan method relative to control"}, "[3]": {"molecular_target": "Mitogen-activated protein kinase 7 (Homo sapiens) (UniProt Q13164)", "test": "Binding affinity to wild-type human partial length ERK5 (M1 to A409 residues) expressed in bacterial expression system assessed as residual binding level at 1 uM by Kinomescan method relative to control", "method_in_brief": "as §1"}, "[4]": {"molecular_target": "Vascular endothelial growth factor receptor 1 (Homo sapiens) (UniProt P17948)", "test": "Binding affinity to wild-type human partial length FLT1 (R781 to F1239 residues) expressed in bacterial expression system assessed as residual binding level at 1 uM by Kinomescan method relative to control", "method_in_brief": "as §1"}, "[5]": {"molecular_target": "Receptor-type tyrosine-protein kinase FLT3 (Homo sapiens) (UniProt P36888)", "test": "Binding affinity to wild-type human partial length FLT3 (V592 to Y969 residues) expressed in bacterial expression system assessed as residual binding level at 1 uM by Kinomescan method relative to control"}, "[6]": {"molecular_target": "Cyclin-G-associated kinase (Homo sapiens) (UniProt O14976)", "test": "Binding affinity to wild-type human partial length GAK (G13 to Y338 residues) expressed in bacterial expression system assessed as residual binding level at 1 uM by Kinomescan method relative to control", "method_in_brief": "as §1"}, "[7]": {"molecular_target": "Homeodomain-interacting protein kinase 2 (Homo sapiens) (UniProt Q9H2X6)", "sequence (Q9H2X6 whole entry, looked up, the tested form may be a part)": "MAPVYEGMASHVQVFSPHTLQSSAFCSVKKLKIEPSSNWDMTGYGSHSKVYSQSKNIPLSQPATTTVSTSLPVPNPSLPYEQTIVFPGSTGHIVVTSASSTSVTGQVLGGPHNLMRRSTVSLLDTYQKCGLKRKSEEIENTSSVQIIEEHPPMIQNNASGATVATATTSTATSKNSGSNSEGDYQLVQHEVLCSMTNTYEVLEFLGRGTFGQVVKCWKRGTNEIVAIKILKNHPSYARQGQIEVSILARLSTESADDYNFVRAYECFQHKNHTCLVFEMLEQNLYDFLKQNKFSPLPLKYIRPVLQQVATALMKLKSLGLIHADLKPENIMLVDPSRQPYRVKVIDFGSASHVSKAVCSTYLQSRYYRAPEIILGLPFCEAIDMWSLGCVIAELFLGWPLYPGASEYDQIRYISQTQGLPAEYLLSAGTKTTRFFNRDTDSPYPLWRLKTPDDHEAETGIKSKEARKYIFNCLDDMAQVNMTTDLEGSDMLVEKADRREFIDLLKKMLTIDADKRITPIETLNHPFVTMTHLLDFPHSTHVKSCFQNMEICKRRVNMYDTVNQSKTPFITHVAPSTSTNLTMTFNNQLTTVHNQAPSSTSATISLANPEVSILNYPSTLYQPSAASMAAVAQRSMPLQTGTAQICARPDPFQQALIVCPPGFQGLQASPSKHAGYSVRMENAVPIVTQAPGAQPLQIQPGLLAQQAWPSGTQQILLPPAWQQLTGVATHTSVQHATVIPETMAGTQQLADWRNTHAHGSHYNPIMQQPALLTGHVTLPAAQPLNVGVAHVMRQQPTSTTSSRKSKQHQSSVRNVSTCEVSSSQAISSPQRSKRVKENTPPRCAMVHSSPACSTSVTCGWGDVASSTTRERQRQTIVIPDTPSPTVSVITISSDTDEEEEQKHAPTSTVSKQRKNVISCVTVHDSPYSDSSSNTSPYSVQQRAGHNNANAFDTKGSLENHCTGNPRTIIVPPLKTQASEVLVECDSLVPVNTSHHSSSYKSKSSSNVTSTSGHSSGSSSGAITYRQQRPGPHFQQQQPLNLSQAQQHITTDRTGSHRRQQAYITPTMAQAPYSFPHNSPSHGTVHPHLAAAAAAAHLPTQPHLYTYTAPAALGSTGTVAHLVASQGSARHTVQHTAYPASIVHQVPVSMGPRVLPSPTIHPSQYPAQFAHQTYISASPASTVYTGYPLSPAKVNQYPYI", "test": "Binding affinity to wild-type human partial length HIPK2 (M153 to S564 residues) expressed in mammalian expression system assessed as residual binding level at 1 uM by Kinomescan method relative to control"}, "[8]": {"molecular_target": "Insulin-like growth factor 1 receptor (Homo sapiens) (UniProt P08069)", "test": "Binding affinity to wild-type human partial length IGF1R (L972 to D1294 residues) expressed in bacterial expression system assessed as residual binding level at 1 uM by Kinomescan method relative to control"}, "[9]": {"molecular_target": "Tyrosine-protein kinase ITK/TSK (Homo sapiens) (UniProt Q08881)", "test": "Binding affinity to wild-type human partial length ITK (R335 to L620 residues) expressed in bacterial expression system assessed as residual binding level at 1 uM by Kinomescan method relative to control"}, "[10]": {"molecular_target": "Tyrosine-protein kinase JAK1 (Homo sapiens) (UniProt P23458)", "test": "Binding affinity to wild-type human partial length JAK1 JH2 pseudokinase domain (R537 to D855 residues) expressed in mammalian expression system assessed as residual binding level at 1 uM by Kinomescan method relative to control"}, "[11]": {"molecular_target": "Tyrosine-protein kinase JAK3 (Homo sapiens) (UniProt P52333)", "test": "Binding affinity to wild-type human partial length JAK3 JH1 catalytic domain (I781 to S1124 residues) expressed in mammalian expression system assessed as residual binding level at 1 uM by Kinomescan method relative to control"}, "[12]": {"tested_on": "Leucine-rich repeat serine/threonine-protein kinase 2 (Homo sapiens), Q5S007 [G2019S]", "sequence (Q5S007 whole entry G2019S, the tested form may be a part)": "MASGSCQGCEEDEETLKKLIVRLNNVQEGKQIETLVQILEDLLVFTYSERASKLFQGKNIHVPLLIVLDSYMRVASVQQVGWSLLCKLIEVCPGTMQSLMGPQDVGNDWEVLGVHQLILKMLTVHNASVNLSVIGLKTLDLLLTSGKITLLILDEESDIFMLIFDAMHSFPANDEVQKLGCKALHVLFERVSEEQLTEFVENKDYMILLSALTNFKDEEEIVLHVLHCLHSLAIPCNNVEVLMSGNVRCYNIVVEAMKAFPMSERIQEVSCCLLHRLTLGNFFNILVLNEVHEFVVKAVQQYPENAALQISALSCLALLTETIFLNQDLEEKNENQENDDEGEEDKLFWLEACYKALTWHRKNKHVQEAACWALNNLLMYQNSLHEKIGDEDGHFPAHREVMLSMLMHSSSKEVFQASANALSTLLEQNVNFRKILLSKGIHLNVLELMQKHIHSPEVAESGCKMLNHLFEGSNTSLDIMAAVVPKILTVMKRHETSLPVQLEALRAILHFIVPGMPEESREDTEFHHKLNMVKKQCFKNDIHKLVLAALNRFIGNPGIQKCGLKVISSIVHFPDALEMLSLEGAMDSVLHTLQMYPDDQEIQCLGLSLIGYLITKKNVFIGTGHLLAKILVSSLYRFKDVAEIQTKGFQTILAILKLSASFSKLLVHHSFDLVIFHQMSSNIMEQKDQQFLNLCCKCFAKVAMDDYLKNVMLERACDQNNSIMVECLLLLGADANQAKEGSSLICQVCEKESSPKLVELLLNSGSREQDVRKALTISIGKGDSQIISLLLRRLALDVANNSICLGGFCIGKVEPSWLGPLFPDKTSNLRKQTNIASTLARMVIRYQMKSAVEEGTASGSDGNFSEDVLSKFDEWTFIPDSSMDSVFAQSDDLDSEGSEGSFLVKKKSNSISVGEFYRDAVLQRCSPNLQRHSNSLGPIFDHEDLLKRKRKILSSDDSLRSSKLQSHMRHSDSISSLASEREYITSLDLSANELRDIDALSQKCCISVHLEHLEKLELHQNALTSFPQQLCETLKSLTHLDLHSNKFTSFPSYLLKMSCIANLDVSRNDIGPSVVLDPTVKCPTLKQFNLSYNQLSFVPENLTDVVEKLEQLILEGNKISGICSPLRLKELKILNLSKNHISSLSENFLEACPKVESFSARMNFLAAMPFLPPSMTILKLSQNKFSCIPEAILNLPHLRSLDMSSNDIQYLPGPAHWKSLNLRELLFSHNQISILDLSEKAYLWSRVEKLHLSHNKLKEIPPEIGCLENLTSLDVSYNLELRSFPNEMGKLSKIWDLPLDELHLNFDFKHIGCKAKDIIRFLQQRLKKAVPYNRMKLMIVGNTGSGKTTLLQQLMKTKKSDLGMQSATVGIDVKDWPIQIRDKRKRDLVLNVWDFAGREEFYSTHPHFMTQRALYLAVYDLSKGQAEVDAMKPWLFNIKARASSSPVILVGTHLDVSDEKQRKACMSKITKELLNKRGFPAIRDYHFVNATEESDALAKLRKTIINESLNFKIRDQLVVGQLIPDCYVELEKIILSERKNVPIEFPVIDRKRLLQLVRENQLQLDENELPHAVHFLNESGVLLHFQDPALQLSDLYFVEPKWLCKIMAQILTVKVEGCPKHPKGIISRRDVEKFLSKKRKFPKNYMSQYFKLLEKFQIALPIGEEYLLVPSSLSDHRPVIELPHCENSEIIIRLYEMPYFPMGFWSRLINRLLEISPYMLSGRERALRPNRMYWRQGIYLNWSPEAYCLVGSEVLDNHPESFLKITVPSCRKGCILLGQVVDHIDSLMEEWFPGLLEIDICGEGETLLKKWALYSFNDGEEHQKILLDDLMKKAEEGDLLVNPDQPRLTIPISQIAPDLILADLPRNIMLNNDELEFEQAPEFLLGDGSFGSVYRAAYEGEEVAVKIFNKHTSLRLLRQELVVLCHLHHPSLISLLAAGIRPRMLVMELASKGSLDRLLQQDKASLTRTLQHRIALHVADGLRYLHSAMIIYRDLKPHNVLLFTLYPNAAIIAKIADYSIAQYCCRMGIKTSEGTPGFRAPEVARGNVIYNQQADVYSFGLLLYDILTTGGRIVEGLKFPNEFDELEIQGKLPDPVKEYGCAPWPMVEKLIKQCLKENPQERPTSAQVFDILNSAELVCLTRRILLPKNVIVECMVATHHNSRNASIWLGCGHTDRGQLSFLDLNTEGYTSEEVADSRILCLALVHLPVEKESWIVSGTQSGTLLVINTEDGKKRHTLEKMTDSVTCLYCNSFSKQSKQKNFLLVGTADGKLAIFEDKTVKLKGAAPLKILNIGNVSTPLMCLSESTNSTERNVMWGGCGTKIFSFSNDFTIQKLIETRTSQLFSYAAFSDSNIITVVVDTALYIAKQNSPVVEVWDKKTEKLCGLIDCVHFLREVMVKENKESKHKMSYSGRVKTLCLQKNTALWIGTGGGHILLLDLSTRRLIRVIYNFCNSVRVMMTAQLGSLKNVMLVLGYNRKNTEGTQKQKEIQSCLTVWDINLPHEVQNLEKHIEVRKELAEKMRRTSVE", "test": "Binding affinity to human partial length LRRK2 G2019S mutant (H970 to E2527 residues) expressed in mammalian expression system assessed as residual binding level at 1 uM by Kinomescan method relative to control", "method_in_brief": "(§2)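 Kinome-wide single-concentration binding screen (KINOMEscan) at 1 μM against a panel of 468 purified kinases and mutants. Read-out is relative binding of each kinase compared with control. Selectivity across the panel was summarised as an S(10) score.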"}, "[13]": {"tested_on": "Hepatocyte growth factor receptor (Homo sapiens), P08581 [Y1235D]", "test": "Binding affinity to human partial length MET Y1235D mutant (D1010 to S1367 residues) expressed in bacterial expression system assessed as residual binding level at 1 uM by Kinomescan method relative to control", "method_in_brief": "as §2"}, "[14]": {"molecular_target": "Myosin-IIIb (Homo sapiens) (UniProt Q8WXR4)", "test": "Binding affinity to wild-type human partial length MYO3B (M1 to D357 residues) expressed in bacterial expression system assessed as residual binding level at 1 uM by Kinomescan method relative to control"}, "[15]": {"molecular_target": "Mitogen-activated protein kinase kinase kinase 14 (Homo sapiens) (UniProt Q99558)", "test": "Binding affinity to wild-type human partial length NIK (L318 to P947 residues) expressed in mammalian expression system assessed as residual binding level at 1 uM by Kinomescan method relative to control", "method_in_brief": "(§3)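 KINOMEscan competition binding against a panel of 468 purified kinases/mutants, compound tested at 1 μM; readout is relative binding activity versus control.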"}, "[16]": {"molecular_target": "Mitogen-activated protein kinase 12 (Homo sapiens) (UniProt P53778)", "sequence (P53778 whole entry, the tested form may be a part)": "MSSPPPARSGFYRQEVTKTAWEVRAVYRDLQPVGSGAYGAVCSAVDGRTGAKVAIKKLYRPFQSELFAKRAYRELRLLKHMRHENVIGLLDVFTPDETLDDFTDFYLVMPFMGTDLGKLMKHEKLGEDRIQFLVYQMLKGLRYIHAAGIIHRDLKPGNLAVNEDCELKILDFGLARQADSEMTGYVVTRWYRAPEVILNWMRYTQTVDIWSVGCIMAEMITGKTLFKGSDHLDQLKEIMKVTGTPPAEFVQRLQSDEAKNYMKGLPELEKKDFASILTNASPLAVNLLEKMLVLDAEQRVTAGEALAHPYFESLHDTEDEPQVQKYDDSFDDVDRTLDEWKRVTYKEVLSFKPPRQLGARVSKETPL", "test": "Binding affinity to wild-type human full length p38-gamma (M1 to L367 residues) expressed in mammalian expression system assessed as residual binding level at 1 uM by Kinomescan method relative to control", "method_in_brief": "(§4)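 KINOMEscan competition binding against 468 purified kinases/mutants, test compound at 1 µM; residual binding relative to control.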"}, "[17]": {"molecular_target": "Serine/threonine-protein kinase PAK 3 (Homo sapiens) (UniProt O75914)", "test": "Binding affinity to wild-type human full length PAK3 (M1 to R544 residues) expressed in bacterial expression system assessed as residual binding level at 1 uM by Kinomescan method relative to control", "method_in_brief": "as §4"}, "[18]": {"molecular_target": "Phosphatidylinositol 4-phosphate 5-kinase type-1 alpha (Homo sapiens) (UniProt Q99755)", "sequence (Q99755 whole entry, the tested form may be a part)": "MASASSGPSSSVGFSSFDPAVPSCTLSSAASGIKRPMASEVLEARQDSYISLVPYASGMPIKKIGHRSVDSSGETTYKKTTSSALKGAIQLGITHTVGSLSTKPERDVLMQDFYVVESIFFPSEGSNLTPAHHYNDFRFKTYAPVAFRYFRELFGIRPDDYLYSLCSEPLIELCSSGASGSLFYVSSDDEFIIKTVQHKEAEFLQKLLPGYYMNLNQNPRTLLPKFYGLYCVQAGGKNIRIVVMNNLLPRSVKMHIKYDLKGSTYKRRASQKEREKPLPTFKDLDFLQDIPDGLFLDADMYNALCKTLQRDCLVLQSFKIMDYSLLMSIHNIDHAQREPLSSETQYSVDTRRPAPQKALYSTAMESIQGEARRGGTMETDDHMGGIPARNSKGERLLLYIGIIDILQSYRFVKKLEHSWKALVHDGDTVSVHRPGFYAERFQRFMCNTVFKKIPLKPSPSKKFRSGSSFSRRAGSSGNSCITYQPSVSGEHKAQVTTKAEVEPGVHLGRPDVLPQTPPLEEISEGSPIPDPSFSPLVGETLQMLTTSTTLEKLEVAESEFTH", "test": "Binding affinity to wild-type human full length PIP5K1A (M1 to H562 residues) expressed in bacterial expression system assessed as residual binding level at 1 uM by Kinomescan method relative to control", "method_in_brief": "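Single-concentration KINOMEscan (DiscoverX) binding screen at 1 μM against a panel of 468 purified kinases and mutants. The read-out is binding relative to control.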"}, "[19]": {"molecular_target": "Serine/threonine-protein kinase Sgk2 (Homo sapiens) (UniProt Q9HBY8)", "sequence (Q9HBY8 whole entry, the tested form may be a part)": "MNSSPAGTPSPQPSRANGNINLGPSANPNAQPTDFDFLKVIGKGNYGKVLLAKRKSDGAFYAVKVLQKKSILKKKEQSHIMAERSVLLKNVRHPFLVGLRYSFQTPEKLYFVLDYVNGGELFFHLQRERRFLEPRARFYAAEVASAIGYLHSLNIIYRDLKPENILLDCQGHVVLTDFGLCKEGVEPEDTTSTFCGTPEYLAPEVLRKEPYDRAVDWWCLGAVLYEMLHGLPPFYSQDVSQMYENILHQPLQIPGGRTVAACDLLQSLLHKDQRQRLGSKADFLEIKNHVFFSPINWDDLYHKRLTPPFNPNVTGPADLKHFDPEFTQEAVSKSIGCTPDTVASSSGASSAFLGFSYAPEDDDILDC", "test": "Binding affinity to wild-type human partial length SGK2 (L54 to C427 residues) expressed in mammalian expression system assessed as residual binding level at 1 uM by Kinomescan method relative to control"}, "[20]": {"molecular_target": "Mitogen-activated protein kinase kinase kinase 7 (Homo sapiens) (UniProt O43318)", "test": "Binding affinity to wild-type human partial length TAK1 (M1 to Q303 residues) expressed in mammalian expression system assessed as residual binding level at 1 uM by Kinomescan method relative to control", "method_in_brief": "as §3"}, "[21]": {"molecular_target": "Tyrosine-protein kinase receptor Tie-1 (Homo sapiens) (UniProt P35590)", "test": "Binding affinity to wild-type human partial length TIE1 (T819 to A1138 residues) expressed in bacterial expression system assessed as residual binding level at 1 uM by Kinomescan method relative to control"}, "[22]": {"molecular_target": "Serine/threonine-protein kinase 32C (Homo sapiens) (UniProt Q86UX6)", "test": "Binding affinity to wild-type human partial length YANK3 (M68 to G486 residues) expressed in bacterial expression system assessed as residual binding level at 1 uM by Kinomescan method relative to control"}}, "data": [{"smiles": "Cc1ccc(NC(=O)c2ccc(CN(CCN(C)C)C(=O)c3cccnc3)cc2)cc1Nc1nccc(-c2cccnc2)n1", "values": [{"measurement": "Activity", "setting": "[1]", "value": 92, "unit": "%"}, {"measurement": "Activity", "setting": "[2]", "value": 95, "unit": "%"}, {"measurement": "Activity", "setting": "[3]", "value": 84, "unit": "%"}, {"measurement": "Activity", "setting": "[4]", "value": 75, "unit": "%"}, {"measurement": "Activity", "setting": "[5]", "value": 89, "unit": "%"}, {"measurement": "Activity", "setting": "[6]", "value": 82, "unit": "%"}, {"measurement": "Activity", "setting": "[7]", "value": 100, "unit": "%"}, {"measurement": "Activity", "setting": "[8]", "value": 95, "unit": "%"}, {"measurement": "Activity", "setting": "[9]", "value": 100, "unit": "%"}, {"measurement": "Activity", "setting": "[10]", "value": 78, "unit": "%"}, {"measurement": "Activity", "setting": "[11]", "value": 100, "unit": "%"}, {"measurement": "Activity", "setting": "[12]", "value": 59, "unit": "%"}, {"measurement": "Activity", "setting": "[13]", "value": 93, "unit": "%"}, {"measurement": "Activity", "setting": "[14]", "value": 97, "unit": "%"}, {"measurement": "Activity", "setting": "[15]", "value": 82, "unit": "%"}, {"measurement": "Activity", "setting": "[16]", "value": 69, "unit": "%"}, {"measurement": "Activity", "setting": "[17]", "value": 40, "unit": "%"}, {"measurement": "Activity", "setting": "[18]", "value": 100, "unit": "%"}, {"measurement": "Activity", "setting": "[19]", "value": 100, "unit": "%"}, {"measurement": "Activity", "setting": "[20]", "value": 92, "unit": "%"}, {"measurement": "Activity", "setting": "[21]", "value": 93, "unit": "%"}, {"measurement": "Activity", "setting": "[22]", "value": 96, "unit": "%"}]}]}
